The text below walks through data of ChEMBL document CHEMBL1135888, “Synthesis of new covalently bound kappa-carrageenan-AZT conjugates with improved anti-HIV activities” (J Med Chem, 2002).

Data set [1] has as its system MT4. The experiment in a line: Concentration required to inhibit the cytopathicity of HIV-1 strain BRU by 50% in MT-4 cells (expressed in AZT equivalent). It is filed as functional, cell-based. Conditions: Homo sapiens. The procedure, abridged: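 MT-4 cells (3 × 10⁵), cultured in RPMI/10% FCS, were pretreated with compound for 1 h at 37 °C. Cells were then infected with HIV-1 BRU (MOI 0.1 CCID/cell) for 1 h, washed three times and cultured 7 days with or without compound, with medium renewed on day 3. Cytopathicity was scored microscopically, in duplicate. Final DMSO was <2%, with DMSO-matched standard assays.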
On the technique in general: Cytopathic effects are the visible damage that an infection or toxin causes in cultured cells.

The test system of data set [2] is MT4. The experiment in a line: Concentration required to cause 50% death of uninfected MT-4 cells (expressed in AZT equivalent). Format: functional, Homo sapiens. The procedure, abridged: (§1)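 Uninfected MT-4 cells were exposed to compound. Growth was followed and viability measured by trypan blue exclusion, or as viability of mock-infected cells on day 5. CC50 is the concentration giving 50% cell death.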

For data set [3], the system named is MT4. The data set can be described thus: Concentration required to inhibit the cytopathicity of HIV-1 strain IIIB by 50% in MT-4 cells (expressed in AZT equivalent). It is filed as functional, cell-based. The settings on record: Homo sapiens. The procedure, abridged: (§2)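 MT-4 cells in RPMI 1640 with 10% heat-inactivated FCS, 2 mM L-glutamine, 0.1% bicarbonate and 20 µg/mL gentamicin were infected with HIV-1 IIIB before compound was added. Inhibition of virus-induced cytopathicity was read 5 days after infection.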

Another data set is filed under the species Homo sapiens. The experiment in a line: % Nucleoside derivatives released after 48 hr of hydrolysis at pH 7.2. It is filed as functional. In short, it runs like this: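 Incubation at 37 °C for 48 h in normal human serum (pH 7.2). Aliquots were quenched in ice-cold methanol and centrifuged, and supernatants were filtered. HPLC used a 20–100% solvent B gradient over 20 min with detection at 267 nm. Percent of AZT and succinate-AZT released was calculated from peak areas.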

A short description of data set [4]: half life required for 50% hydrolysis of compound to AZT upon incubation in NHS. Format: ADME, organism-based. The settings on record: human, NHS (human serum). In short, it runs like this: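 Incubation at 37 °C in normal human serum. Samples were quenched with ice-cold methanol, centrifuged and filtered, then run on HPLC at 267 nm. t1/2 is the time to 50% hydrolysis to AZT.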

Data set [5] relates to MT4. The experiment in a line: Concentration required to cause 50% death of uninfected MT-4 cells (expressed in k-carrageenan equivalent). It is filed as functional, Homo sapiens. In short, it runs like this: as §1
Data set [6] deals with MT4. The experiment in a line: Concentration required to inhibit the cytopathicity of HIV-1 strain IIIB by 50% in MT-4 cells (expressed in k-carrageenan equivalent). Format: functional, cell-based. The settings on record: Homo sapiens. The procedure, abridged:
as §2

“And” between values parts separate entries of the source, which are not always exact repeats. Identical values can stand only once.

Turning to `Cc1cn([C@H]2C[C@H](N=[N+]=[N-])[C@@H](CO)O2)c(=O)[nH]c1=O` [ZIDOVUDINE], the EC50 (in general, the concentration giving half of the maximal effect) in the data set with MT4 [1] came to 25 nM. Also, the CC50 (as a rule, the concentration that lowers cell viability or growth by half) with MT4 [2] is > 100000 nM and 42000 nM.
As to `Cc1cn([C@H]2C[C@H](N=[N+]=[N-])[C@@H](COC(=O)CCC(=O)O)O2)c(=O)[nH]c1=O`, the EC50 with MT4 [1] is 15 nM; with MT4 [3], 65 nM. The CC50 in the data set with MT4 [2] was > 50000 nM and 130000 nM. Besides, the Release in the data set filed under Homo sapiens is 100%. Besides, the half-life (in general, the time needed for the level to fall by half in the phase considered) in data set [4] was 25 h.
In the case of `CO[C@H]1O[C@@H]2CO[C@@H]([C@H]1O)[C@H]2O[C@@H]1O[C@H](CO)[C@H](OS(=O)(=O)[O-])[C@H](O[C@H]2O[C@@H]3CO[C@@H]([C@H]2O)[C@H]3O[C@@H]2O[C@H](COC(=O)CCC(=O)OC[C@H]3O[C@@H](n4cc(C)c(=O)[nH]c4=O)C[C@@H]3N=[N+]=[N-])[C@H](OS(=O)(=O)[O-])[C@H](O[C@H]3O[C@@H]4CO[C@@H]([C@H]3O)[C@H]4O[C@@H]3O[C@H](CO)[C@H](OS(=O)(=O)[O-])[C@@H](O[C@H]4O[C@@H]5CO[C@@H]([C@H]4O)[C@H]5O[C@@H]4O[C@H](CO)[C@H](OS(=O)(=O)[O-])[C@H](O[C@H]5O[C@@H]6CO[C@@H]([C@H]5O)[C@H]6O[C@@H]5O[C@H](COC(=O)CCC(=O)OC[C@H]6O[C@@H](n7cc(C)c(=O)[nH]c7=O)C[C@@H]6N=[N+]=[N-])[C@H](OS(=O)(=O)[O-])[C@H](O[C@H]6O[C@@H]7CO[C@@H]([C@H]6O)[C@H]7O[C@@H]6O[C@H](CO)[C@H](OS(=O)(=O)[O-])[C@@H](O[C@H]7O[C@@H]8CO[C@@H]([C@H]7O)[C@H]8O[C@@H]7O[C@H](CO)[C@H](OS(=O)(=O)[O-])[C@H](O[C@H]8O[C@@H]9CO[C@@H]([C@H]8O)[C@H]9O[C@@H]8O[C@H](COC(=O)CCC(=O)OC[C@H]9O[C@@H](n%10cc(C)c(=O)[nH]c%10=O)C[C@@H]9N=[N+]=[N-])[C@H](OS(=O)(=O)[O-])[C@H](O[C@H]9O[C@@H]%10CO[C@@H]([C@H]9O)[C@H]%10O[C@@H]9O[C@H](CO)[C@H](OS(=O)(=O)[O-])[C@H](C)[C@H]9O)[C@H]8O)[C@H]7O)[C@H]6O)[C@H]5O)[C@H]4O)[C@H]3O)[C@H]2O)[C@H]1O.[Na+].[Na+].[Na+].[Na+].[Na+].[Na+].[Na+].[Na+].[Na+]`, the CC50 stood at 300 µg/mL in the data set on MT4 [5] and 300 µg/mL in the data set with MT4 [5] (Homo sapiens, MT4, read-out: CC50). In addition, the EC50 in the data set on MT4 [3] was 109 nM; in the data set with MT4 [6] it was 1.6 µg/mL. In addition, in the data set filed under Homo sapiens, the Release is reported as 39%.
